Source: ChEMBL document CHEMBL1124534, “Synthesis, mechanism of action, and biological evaluation of mitosenes” (1989)
In brackets after ≈: the same amount, converted by molar mass.

Columns and labels:
Mus musculus [1] = experiment: Body wieght treated/body weight untreated controls of compound (10 mg/Kg) was evaluated in vivo for antitumor activity against MAC 16 in female NMRI mice on day 4; type: functional
Mus musculus [2] = experiment: Ability of intraperitoneally administered compound (3 mg/kg/day) to inhibit growth of human tumor xenograft GXF 97 was assessed on day 21 in nude mice; type: functional
How it was run: (§1)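 GXF 97 human gastric xenograft grown subcutaneously in nude mice for 24 days, then randomized; dosing began 1 day later as ip injections on days 1-4. Groups had 4-5 mice. Tumor length and width were measured. %T/C = median relative tumor size of treated / median relative tumor size of controls.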

Mus musculus [3] = experiment: Percentage change in body weight [(day 6 - day 1)/ day 1] for antitumor activity against P388 Leukemia in CD2 mice at fractioned dose treatment of 8 mg/Kg; type: functional; conditions: in the assay text read “single dose treatment” for “fractioned dose treatment”
How it was run: (§2)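 Mouse P388 leukemia model. Drugs were given intraperitoneally, either as a single injection or once daily for 9 consecutive days (fractioned schedule). Outcomes were median survival time in days, %T/C, and % body weight change.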

Mus musculus [4] = experiment: Compound (10 mg/Kg) was evaluated in vivo for antitumor activity against MAC 16 in female NMRI mice on day 4 and ratio of tumor weight of treated to that of control was determined; type: functional
Mus musculus [5] = experiment: Ability of intraperitoneally administered compound (3 mg/kg/day) to inhibit growth of human tumor xenograft GXF 97 was assessed on day 28 in nude mice; type: functional; how it was run: as §1
Mus musculus [6] = experiment: Percentage change in body weight [(day 6 - day 1)/ day 1] for antitumor activity against P388 Leukemia in CD2 mice at fractioned dose treatment of 12 mg/kg; type: functional; conditions: in the assay text read “single dose treatment” for “fractioned dose treatment”; how it was run: as §2
Mus musculus [7] = experiment: Median survival time in days for antitumor activity against P388 Leukemia in CD2 mice at single dose treatment of 8 mg/Kg
Mus musculus [8] = experiment: Median survival time in days for antitumor activity against P388 Leukemia in CD2 mice at single dose treatment of 12 mg/Kg
Mus musculus [9] = experiment: Percent inhibition of compound (10 mg/Kg) was evaluated in vivo for antitumor activity against MAC 13 in female NMRI mice on day 2; type: functional
How it was run: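 MAC 13 in female NMRI mice. Drugs were given in arachis oil BP by ip route on day 2 or day 29. % inhibition was derived from treated/untreated control tumor weight (volume); a negative value indicates stimulation.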

Mus musculus [10] = experiment: Percent T/C ([…]) for antitumor activity against P388 Leukemia in CD2 mice at fractioned dose treatment of 8 mg/Kg; type: functional; conditions: in the assay text read “single dose” for “fractioned dose”; how it was run: as §2
Mus musculus [11] = experiment: Mean relative body weight change of treated / mean relative body weight change of control when compound (3 mg/kg/day) administered to inhibit growth of human tumor xenograft GXF 97 was reported at day 14 in nude mice; type: functional
How it was run: (§3)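 GXF 97 xenograft grown subcutaneously in nude mice for 24 days, then randomized; ip dosing began 1 day later, given on days 1-4, with 4-5 mice per group. Read-out is mean relative body weight change of treated divided by mean relative body weight change of controls, in %.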

Mus musculus [12] = experiment: Mean relative body weight change of treated / mean relative body weight change of control when compound (3 mg/kg/day) administered to inhibit growth of human tumor xenograft GXF 97 was reported at day 28 in nude mice; type: functional; how it was run: as §3
Mus musculus [13] = experiment: Compound (10 mg/Kg) was evaluated in vivo for antitumor activity against MAC 16 in female NMRI mice on day 12 and ratio of tumor weight of treated to that of control was determined; type: functional
Mus musculus [14] = experiment: Ability of intraperitoneally administered compound (3 mg/kg/day) to inhibit growth of human tumor xenograft GXF 97 was assessed on day 14 in nude mice; type: functional; how it was run: as §1
Mus musculus [15] = experiment: Percent T/C ([…]) for antitumor activity against P388 Leukemia in CD2 mice at fractioned dose treatment of 2 mg/kg; type: functional; how it was run: as §2
Mus musculus [16] = experiment: Mean relative body weight change of treated / mean relative body weight change of control when compound (3 mg/kg/day) administered to inhibit growth of human tumor xenograft GXF 97 was reported at day 21 in nude mice; type: functional; how it was run: as §3
Mus musculus [17] = experiment: Median survival time in days for antitumor activity against P388 Leukemia in CD2 mice at fractioned dose treatment of 2 mg/kg; type: functional
How it was run: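 P388 leukemia-bearing mice were dosed intraperitoneally once daily for 9 consecutive days (fractioned schedule). The read-out was median survival time in days, reported alongside %T/C and % body weight change.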

A204 = experiment: In vitro antitumor activity against A204 rhabdomyosarcoma tumor cell line was determined; type: functional; conditions: Homo sapiens, read-out: ID50 (the source's name)
How it was run: (§4)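 Cell growth inhibition in vitro measured by the PIT method, with mitomycin C as positive reference.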

L1210 = experiment: In vitro antitumor activity against L1210 lymphocytic leukemia tumor cell line was determined; type: functional; conditions: Mus musculus, read-out: ID50 (the source's name)
How it was run: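 Inhibition of L1210 leukemia colony formation in vitro, with mitomycin C as positive reference.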

Mus musculus [18] = experiment: Percent T/C ([…]) for antitumor activity against P388 Leukemia in CD2 mice at fractioned dose treatment of 12 mg/kg; type: functional; conditions: in the assay text read “single dose” for “fractioned dose”; how it was run: as §2
WiDr = experiment: In vitro antitumor activity against WiDr colon carcinoma tumor cell line was determined; type: functional; conditions: Homo sapiens, read-out: ID50 (the source's name); how it was run: as §4
Mus musculus [19] = experiment: Body wieght treated/body weight untreated controls of compound (10 mg/Kg) was evaluated in vivo for antitumor activity against MAC 16 in female NMRI mice on day 12; type: functional
Mus musculus [20] = experiment: Relative tumor size on day 28 was reported when compound (3 mg/kg/day) administered to inhibit growth of human tumor xenograft GXF 97 in nude mice; type: functional
How it was run: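 GXF 97 human gastric xenograft grown subcutaneously in nude mice for 24 days, then mice randomized; treatment began 1 day later. Fractioned ip injections on days 1-4, or single iv injection on day 1; 4-5 mice per group. Tumor size from length and width; relative tumor size (% of controls) read at day 28.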

Mus musculus [21] = experiment: Percentage change in body weight [(day 6 - day 1)/ day 1] for antitumor activity against P388 Leukemia in CD2 mice at fractioned dose treatment of 2 mg/Kg; type: functional; how it was run: as §2
Mus musculus [22] = experiment: Compound (10 mg/Kg) was evaluated in vivo for antitumor activity against MAC 13 in female NMRI mice on day 2 and ratio of tumor weight of treated to that of control was determined

## COC1=CC(=O)c2c(c(COC(C)=O)c3n2CCC3OC(C)=O)C1=O (stereo not given)
Mus musculus [1]
  BW: 105%
Mus musculus [2]
  T/C: 31.7%
Mus musculus [3]
  BWC: -2%
Mus musculus [4]
  T/C: 99%
Mus musculus [5]
  T/C: 31.7%
Mus musculus [6]
  BWC: -1.8%
Mus musculus [7]
  MST: 11 days
Mus musculus [8]
  MST: 10 days
Mus musculus [9]
  I: -52%
Mus musculus [10]
  T/C: 100%
Mus musculus [11]
  BWC: 89.6%
Mus musculus [12]
  BWC: 87.1%
Mus musculus [13]
  T/C: 104%
Mus musculus [14]
  T/C: 39.3%
Mus musculus [15]
  T/C: 109%
Mus musculus [16]
  BWC: 86.5%
Mus musculus [17]
  MST: 12 days
A204
  IC50: 8 ng/mL (≈ 0.023 µM)
L1210
  IC50: 0.495 µg/mL (≈ 1.43 µM)
Mus musculus [18]
  T/C: 91%
WiDr
  IC50: 0.037 µg/mL (≈ 0.107 µM)
Mus musculus [19]
  BW: 81%
Mus musculus [20]
  Relative TS: 210.1%
Mus musculus [21]
  BWC: -20.9%
Mus musculus [22]
  T/C: 152%
